How the values were obtained:
[1] = molecular target: Mitogen-activated protein kinase 8 (Homo sapiens) (UniProt P45983); experiment: Inhibition of JNK1a1 at 1 uM
Method in brief: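 Single-point profiling in a panel of 108 kinases. Each selected inhibitor was tested at two concentrations, 0.1 and 1.0 micromolar. Values are reported as inhibition at each concentration.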

[2] = molecular target: Ribosomal protein S6 kinase beta-1 (Homo sapiens) (UniProt P23443); experiment: Inhibition of p70S6K at 1 uM
Ribosomal protein S6 kinase beta-1 (Homo sapiens), sequence (P23443 whole entry, looked up): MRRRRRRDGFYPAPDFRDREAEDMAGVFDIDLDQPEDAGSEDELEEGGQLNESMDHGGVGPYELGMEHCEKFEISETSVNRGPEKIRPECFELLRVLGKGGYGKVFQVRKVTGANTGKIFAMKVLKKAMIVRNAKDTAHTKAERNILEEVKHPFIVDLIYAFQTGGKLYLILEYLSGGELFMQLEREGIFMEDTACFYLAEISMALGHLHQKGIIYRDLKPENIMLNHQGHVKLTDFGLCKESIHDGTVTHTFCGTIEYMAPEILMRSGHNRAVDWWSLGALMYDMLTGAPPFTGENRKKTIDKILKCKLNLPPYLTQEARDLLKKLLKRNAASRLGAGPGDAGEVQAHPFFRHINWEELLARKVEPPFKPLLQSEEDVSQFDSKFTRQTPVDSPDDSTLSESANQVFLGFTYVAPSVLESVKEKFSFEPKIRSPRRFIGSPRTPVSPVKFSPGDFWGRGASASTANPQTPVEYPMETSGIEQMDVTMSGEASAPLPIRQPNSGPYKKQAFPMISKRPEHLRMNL

[3] = molecular target: Mitogen-activated protein kinase 14 (Homo sapiens) (UniProt Q16539); experiment: Inhibition of SAPK2a at 1 uM
Mitogen-activated protein kinase 14 (Homo sapiens), sequence (Q16539 whole entry): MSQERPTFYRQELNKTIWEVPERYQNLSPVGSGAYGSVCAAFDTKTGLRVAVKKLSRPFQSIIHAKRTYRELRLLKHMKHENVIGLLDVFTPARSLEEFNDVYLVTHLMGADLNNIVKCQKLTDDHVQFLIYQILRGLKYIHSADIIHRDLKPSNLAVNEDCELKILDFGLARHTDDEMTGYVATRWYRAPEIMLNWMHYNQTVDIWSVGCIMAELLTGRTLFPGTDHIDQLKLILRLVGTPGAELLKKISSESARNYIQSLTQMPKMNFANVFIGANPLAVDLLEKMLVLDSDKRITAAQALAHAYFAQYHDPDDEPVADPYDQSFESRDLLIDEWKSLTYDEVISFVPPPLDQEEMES

[4] = molecular target: Serine/threonine-protein kinase PLK2 (Homo sapiens) (UniProt Q9NYY3); experiment: Inhibition of Snk at 1 uM
Serine/threonine-protein kinase PLK2 (Homo sapiens), sequence (Q9NYY3 whole entry, looked up): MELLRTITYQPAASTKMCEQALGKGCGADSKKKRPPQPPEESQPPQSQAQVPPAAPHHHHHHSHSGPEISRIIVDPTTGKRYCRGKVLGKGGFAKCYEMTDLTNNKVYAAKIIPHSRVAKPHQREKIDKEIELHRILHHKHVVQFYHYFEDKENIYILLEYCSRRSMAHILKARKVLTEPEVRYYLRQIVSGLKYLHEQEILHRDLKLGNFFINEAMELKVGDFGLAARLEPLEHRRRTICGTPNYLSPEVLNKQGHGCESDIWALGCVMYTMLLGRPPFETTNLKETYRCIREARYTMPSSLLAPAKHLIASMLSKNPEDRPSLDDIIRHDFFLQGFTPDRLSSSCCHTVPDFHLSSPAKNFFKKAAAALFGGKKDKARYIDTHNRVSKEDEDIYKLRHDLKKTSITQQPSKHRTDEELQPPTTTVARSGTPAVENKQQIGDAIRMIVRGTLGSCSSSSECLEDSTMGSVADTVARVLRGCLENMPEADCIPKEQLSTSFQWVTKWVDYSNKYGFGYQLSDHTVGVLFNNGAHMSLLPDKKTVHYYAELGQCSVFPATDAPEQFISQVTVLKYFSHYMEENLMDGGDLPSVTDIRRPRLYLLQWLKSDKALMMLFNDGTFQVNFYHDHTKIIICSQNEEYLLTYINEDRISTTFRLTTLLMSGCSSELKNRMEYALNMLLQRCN

[5] = molecular target: T1, Tyrosine-protein kinase ITK/TSK (Homo sapiens) (UniProt Q08881); experiment: Inhibition of Itk at 1 uM; values are per cent of control
T1 sequence (whole entry): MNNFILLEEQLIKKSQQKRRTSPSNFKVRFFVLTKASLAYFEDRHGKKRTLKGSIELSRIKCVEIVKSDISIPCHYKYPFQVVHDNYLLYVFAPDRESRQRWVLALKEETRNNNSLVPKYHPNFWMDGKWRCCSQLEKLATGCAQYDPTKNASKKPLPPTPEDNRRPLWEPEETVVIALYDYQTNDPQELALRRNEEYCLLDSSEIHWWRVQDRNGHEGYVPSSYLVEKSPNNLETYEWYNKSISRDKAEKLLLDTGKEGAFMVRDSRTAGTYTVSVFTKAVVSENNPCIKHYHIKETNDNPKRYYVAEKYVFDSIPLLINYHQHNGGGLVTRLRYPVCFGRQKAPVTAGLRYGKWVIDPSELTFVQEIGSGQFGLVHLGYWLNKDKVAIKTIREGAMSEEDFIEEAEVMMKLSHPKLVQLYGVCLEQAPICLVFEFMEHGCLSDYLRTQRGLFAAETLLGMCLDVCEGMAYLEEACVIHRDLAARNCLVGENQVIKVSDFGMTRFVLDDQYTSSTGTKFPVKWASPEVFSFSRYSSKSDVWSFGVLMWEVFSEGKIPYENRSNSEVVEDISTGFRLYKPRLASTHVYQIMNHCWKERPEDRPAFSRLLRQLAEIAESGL

[6] = Inhibition of PKA at 1 uM; values are per cent of control
[7] = molecular target: T2, Cytoplasmic tyrosine-protein kinase BMX (Homo sapiens) (UniProt P51813); experiment: Inhibition of Bmx at 0.1 uM; values are per cent of control
T2 sequence (whole entry): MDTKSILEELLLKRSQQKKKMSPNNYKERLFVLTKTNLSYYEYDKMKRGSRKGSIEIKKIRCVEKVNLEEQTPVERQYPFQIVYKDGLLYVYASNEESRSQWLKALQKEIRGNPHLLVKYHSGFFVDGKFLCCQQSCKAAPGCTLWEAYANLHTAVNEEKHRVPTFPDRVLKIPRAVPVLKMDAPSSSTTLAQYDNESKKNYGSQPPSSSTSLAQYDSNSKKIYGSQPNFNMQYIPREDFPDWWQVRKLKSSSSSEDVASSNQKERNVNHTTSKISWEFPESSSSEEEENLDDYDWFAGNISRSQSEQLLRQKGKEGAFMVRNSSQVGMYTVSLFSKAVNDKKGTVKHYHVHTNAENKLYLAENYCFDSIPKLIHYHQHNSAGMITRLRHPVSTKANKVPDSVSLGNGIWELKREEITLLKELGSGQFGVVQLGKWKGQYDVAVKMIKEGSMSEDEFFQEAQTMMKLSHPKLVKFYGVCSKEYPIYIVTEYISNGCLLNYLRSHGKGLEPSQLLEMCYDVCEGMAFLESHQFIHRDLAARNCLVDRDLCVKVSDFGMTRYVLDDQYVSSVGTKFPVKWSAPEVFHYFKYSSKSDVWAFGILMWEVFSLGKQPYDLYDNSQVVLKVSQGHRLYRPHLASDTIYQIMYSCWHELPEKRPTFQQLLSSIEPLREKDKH

[8] = molecular target: Calcium/calmodulin-dependent protein kinase type 1 (Homo sapiens) (UniProt Q14012); experiment: Inhibition of CaMK1 at 1 uM; values are per cent of control
Calcium/calmodulin-dependent protein kinase type 1 (Homo sapiens), sequence (Q14012 whole entry, looked up): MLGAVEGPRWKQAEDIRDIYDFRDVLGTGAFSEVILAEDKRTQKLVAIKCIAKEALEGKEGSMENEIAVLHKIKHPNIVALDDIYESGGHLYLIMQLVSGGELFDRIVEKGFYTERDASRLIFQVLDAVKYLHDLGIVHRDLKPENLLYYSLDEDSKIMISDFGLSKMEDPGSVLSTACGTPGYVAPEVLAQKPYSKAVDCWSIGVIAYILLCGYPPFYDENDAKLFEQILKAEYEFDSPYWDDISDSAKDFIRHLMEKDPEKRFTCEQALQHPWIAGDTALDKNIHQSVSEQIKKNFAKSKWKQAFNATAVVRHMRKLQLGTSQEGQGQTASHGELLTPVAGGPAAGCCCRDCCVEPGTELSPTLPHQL

[9] = molecular target: Ephrin type-A receptor 4 (Homo sapiens) (UniProt P54764); experiment: Inhibition of EphA4 at 1 uM; values are per cent of control
[10] = molecular target: Receptor tyrosine-protein kinase erbB-4 (Homo sapiens) (UniProt Q15303); experiment: Inhibition of ErbB4 at 1 uM; values are per cent of control
Receptor tyrosine-protein kinase erbB-4 (Homo sapiens), sequence (Q15303 whole entry): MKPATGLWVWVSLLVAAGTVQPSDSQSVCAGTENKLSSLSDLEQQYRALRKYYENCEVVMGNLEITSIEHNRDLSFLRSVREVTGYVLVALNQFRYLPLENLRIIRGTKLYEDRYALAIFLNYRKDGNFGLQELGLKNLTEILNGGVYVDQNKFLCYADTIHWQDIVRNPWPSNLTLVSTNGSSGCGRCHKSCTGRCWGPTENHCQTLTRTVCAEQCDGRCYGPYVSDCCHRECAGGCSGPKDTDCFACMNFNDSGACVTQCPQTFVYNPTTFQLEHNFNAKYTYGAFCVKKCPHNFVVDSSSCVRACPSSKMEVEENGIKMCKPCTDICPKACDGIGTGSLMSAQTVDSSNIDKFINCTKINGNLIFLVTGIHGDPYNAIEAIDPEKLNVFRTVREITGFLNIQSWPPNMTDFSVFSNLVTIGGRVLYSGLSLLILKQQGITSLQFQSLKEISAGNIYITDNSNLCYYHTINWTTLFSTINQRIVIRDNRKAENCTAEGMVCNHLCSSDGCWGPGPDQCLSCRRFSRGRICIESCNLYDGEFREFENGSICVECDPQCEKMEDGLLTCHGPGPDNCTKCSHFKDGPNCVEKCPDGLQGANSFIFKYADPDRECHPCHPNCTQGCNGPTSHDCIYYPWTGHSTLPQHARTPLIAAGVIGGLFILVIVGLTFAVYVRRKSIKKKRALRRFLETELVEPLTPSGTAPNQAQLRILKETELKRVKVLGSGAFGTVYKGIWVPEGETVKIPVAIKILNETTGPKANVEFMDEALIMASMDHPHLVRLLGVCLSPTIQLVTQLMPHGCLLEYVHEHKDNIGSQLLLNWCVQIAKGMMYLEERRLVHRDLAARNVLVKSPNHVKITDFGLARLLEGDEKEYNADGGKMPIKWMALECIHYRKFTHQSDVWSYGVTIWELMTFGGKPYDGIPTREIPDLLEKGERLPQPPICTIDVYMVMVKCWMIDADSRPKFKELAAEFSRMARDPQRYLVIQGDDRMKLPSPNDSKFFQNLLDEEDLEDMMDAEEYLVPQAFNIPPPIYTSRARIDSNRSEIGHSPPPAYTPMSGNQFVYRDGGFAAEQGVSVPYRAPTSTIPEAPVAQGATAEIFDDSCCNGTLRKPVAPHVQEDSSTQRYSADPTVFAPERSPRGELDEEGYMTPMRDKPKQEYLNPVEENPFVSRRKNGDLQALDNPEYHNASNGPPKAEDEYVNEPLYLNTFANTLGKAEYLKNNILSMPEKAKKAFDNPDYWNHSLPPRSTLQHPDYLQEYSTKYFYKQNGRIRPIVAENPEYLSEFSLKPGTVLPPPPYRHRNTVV

[11] = molecular target: Fibroblast growth factor receptor 4 (Homo sapiens) (UniProt P22455); experiment: Inhibition of FGFR4 at 1 uM; values are per cent of control
Fibroblast growth factor receptor 4 (Homo sapiens), sequence (P22455 22-802 limits assumed): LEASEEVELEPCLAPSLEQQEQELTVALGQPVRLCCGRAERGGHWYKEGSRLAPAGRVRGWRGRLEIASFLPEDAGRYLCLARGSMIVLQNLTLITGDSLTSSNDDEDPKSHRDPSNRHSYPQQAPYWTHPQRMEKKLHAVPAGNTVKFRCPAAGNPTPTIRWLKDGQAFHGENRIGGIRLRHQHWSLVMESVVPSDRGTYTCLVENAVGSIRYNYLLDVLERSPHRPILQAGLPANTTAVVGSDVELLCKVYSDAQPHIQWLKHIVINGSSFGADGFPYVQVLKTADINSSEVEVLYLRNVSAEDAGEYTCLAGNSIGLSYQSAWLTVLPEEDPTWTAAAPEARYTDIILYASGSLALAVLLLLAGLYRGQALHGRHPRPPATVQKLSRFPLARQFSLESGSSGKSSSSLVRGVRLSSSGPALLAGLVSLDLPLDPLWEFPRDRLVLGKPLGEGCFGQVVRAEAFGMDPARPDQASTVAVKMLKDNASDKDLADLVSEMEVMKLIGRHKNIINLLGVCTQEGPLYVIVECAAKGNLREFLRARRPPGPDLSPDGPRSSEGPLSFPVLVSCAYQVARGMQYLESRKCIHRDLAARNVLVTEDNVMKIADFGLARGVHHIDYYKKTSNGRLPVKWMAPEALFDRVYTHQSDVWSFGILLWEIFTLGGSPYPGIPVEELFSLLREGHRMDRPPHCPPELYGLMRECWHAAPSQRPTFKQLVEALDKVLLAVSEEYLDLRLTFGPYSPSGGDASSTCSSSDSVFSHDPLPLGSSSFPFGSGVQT

[12] = molecular target: T3, Tyrosine-protein kinase ZAP-70 (Homo sapiens) (UniProt P43403); experiment: Inhibition of ZAP70 at 1 uM; values are per cent of control
T3 sequence (whole entry): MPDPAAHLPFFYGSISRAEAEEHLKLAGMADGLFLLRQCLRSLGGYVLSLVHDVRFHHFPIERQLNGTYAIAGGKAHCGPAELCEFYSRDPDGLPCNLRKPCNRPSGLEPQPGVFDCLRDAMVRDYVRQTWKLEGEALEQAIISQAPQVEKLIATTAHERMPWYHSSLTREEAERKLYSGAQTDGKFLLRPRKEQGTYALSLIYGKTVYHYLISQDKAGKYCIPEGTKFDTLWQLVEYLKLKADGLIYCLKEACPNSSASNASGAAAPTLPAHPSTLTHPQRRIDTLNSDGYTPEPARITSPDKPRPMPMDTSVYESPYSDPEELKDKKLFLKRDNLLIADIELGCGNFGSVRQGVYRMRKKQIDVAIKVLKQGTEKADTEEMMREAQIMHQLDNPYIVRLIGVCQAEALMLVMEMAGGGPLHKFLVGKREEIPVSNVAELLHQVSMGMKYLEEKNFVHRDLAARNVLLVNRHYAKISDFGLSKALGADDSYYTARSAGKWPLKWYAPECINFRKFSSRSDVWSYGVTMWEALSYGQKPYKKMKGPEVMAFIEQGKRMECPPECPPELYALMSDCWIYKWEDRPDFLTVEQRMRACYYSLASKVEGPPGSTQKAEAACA

[13] = Inhibition of ROCK1 at 0.1 uM; values are per cent of control
[14] = molecular target: Serine/threonine-protein kinase 33 (Homo sapiens) (UniProt Q9BYT3); experiment: Inhibition of STK33 at 0.1 uM; values are per cent of control
Serine/threonine-protein kinase 33 (Homo sapiens), sequence (Q9BYT3 whole entry, looked up): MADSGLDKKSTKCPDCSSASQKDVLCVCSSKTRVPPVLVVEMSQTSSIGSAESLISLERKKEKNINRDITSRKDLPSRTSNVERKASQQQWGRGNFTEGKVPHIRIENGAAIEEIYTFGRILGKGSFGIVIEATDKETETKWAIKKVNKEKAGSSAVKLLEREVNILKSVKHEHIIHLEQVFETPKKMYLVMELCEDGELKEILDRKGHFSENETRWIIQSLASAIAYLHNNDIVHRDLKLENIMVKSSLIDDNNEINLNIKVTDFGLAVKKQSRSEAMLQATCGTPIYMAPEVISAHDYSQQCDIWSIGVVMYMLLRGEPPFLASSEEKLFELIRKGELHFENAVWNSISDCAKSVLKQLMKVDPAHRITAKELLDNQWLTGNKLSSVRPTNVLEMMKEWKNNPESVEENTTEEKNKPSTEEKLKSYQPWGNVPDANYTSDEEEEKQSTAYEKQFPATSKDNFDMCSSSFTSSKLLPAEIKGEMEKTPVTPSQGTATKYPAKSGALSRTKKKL

[15] = molecular target: Mitogen-activated protein kinase 8 (Homo sapiens) (UniProt P45983); experiment: Inhibition of JNK1a1 at 0.1 uM; values are per cent of control

Mitogen-activated protein kinase 8 (Homo sapiens), sequence (P45983 whole entry): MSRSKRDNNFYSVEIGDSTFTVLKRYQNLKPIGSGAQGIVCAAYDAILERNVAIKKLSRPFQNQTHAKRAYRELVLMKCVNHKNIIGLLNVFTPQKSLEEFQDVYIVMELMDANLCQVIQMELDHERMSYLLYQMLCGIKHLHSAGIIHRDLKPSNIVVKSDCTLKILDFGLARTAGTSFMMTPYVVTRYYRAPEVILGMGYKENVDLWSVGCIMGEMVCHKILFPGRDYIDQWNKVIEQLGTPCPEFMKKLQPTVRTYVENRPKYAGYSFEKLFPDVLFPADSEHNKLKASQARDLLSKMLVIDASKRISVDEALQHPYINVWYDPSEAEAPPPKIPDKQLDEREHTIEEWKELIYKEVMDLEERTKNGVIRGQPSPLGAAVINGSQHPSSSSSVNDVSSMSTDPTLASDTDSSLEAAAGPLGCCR

inhibition [1] | inhibition [2] | inhibition [3] | inhibition [4] | residual activity [5] | residual activity [6] | residual activity [7] | residual activity [8] | residual activity [9] | residual activity [10] | residual activity [11] | residual activity [12] | residual activity [13] | residual activity [14] | residual activity [15] | SMILES
76% | 10% | 97% | 87% | 7% | 5% | 45% | 78% | 68% | 10% | 10% | 75% | 92% | 13% | 83% | Cc1ccc2cc(-c3n[nH]c4ccc(NC5CCN(Cc6ccccc6)CC5)cc34)[nH]c2c1
73% | 16% | 99% | 76% | 2% | 6% | 15% | 24% | 72% | 81% | 6% | 35% | 47% | 76% | 101% | Cc1ccc2cc(-c3n[nH]c4ccc(NC5CCNC5)cc34)[nH]c2c1 (stereo not given)

From ChEMBL document CHEMBL1681705, “Optimisation of ITK inhibitors through successive iterative design cycles” (Bioorg Med Chem Lett, 2011)
